Assay results: ChEMBL document CHEMBL1141603, “2-aryloxy-4-alkylaminopyridines: discovery of novel corticotropin-releasing factor 1 antagonists” (J Med Chem, 2008)
In brackets after ≈: the same amount, converted by molar mass. One block for each molecule: values may come before it. Activity calls are given as the source filed them. No cut-off for these calls is given here.

Columns and labels:
[1] = target: T1, Corticotropin-releasing factor receptor 1 (Rattus norvegicus, UniProt P35353); experiment: (§1) Displacement of [125I]oCRF from rat CRF1 after 2 hrs by Betaplate scintillation counter
T1 sequence (P35353 whole entry): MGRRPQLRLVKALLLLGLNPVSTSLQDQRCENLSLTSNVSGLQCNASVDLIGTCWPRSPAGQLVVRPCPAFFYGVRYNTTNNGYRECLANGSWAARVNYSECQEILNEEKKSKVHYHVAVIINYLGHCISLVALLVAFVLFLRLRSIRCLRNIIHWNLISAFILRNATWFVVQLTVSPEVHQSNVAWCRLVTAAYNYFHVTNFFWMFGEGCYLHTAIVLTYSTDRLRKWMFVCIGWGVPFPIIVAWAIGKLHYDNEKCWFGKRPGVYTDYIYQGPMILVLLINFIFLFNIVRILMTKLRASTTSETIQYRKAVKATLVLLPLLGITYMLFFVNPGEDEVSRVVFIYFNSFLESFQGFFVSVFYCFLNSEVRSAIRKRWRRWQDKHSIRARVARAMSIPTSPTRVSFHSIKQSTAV

[2] = Solubility at pH 7; format: physicochemical; details: buffer
[3] = Dissociation constant, pKa of the compound; format: physicochemical
[4] = Solubility at pH 2; format: physicochemical; details: buffer
Rattus norvegicus [5] = experiment: Ex vivo displacement of [125I]oCRF from CRF1 receptor in Sprague-Dawley rat pituitary at 3.2 mg/kg, po after 2 hrs by Betaplate scintillation counter; format: functional
In short: (§2)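 Male Sprague–Dawley rats (200–300 g) dosed orally 3.2 mg/kg; killed usually 1 h later, brain and pituitary frozen. Tissue at 25 mg wet wt/mL in PIPES pH 7.0 buffer with MgCl2, EGTA, bacitracin, aprotinin, incubated with 40 pM 125I-oCRF 2 h at room temperature; nonspecific with 1 µM rat/human CRF. Pellets centrifuged, rinsed, filtered, scintillation counted.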

Rattus norvegicus [6] = experiment: Ex vivo displacement of [125I]oCRF from CRF1 receptor in Sprague-Dawley rat brain cortex at 3.2 mg/kg, po after 2 hrs by Betaplate scintillation counter; format: functional; in short: as §2
[7] = Metabolic stability in human liver microsomes assessed as half life; format: ADME, Microsome
[8] = Fraction unbound ligand in human serum; format: ADME, cell-free
[9] = Intrinsic clearance in human liver microsomes; format: ADME, Microsome
[10] = target: T2, Corticotropin-releasing factor receptor 1 (Rattus norvegicus) (UniProt P35353); experiment: as §1
T2 sequence (whole entry): T1 sequence (P35353 whole entry)

[11] = Cmax in fed Beagle dog at 1.0 mg/kg, po; format: ADME, organism-based, Canis lupus familiaris; set-up: dose 1 mg/kg, route oral; details: in vivo
In short: (§3)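 Beagles fed one can of wet dog food 1 h before gavage of drug suspended in 0.1% methyl cellulose pH 2. Serum from jugular venipuncture at 0.25–24 h postdose, GC-MS analysis (LLOQ 1.0 ng/mL). Bioavailability = dose-normalized oral AUC(0–∞) over i.v. AUC(0–∞).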

[12] = Tmax in fed Beagle dog at 1.0 mg/kg, po; format: ADME, organism-based, Canis lupus familiaris; set-up: dose 1 mg/kg, route oral; details: in vivo; in short: as §3
Rattus norvegicus [13] = species on record: Rattus norvegicus; experiment: Inhibition of CRF-induced […] of HPA axis in Sprague-Dawley rat assessed as increase in ACTH levels by radioimmunoassay; format: functional; details: read-out: MED
In short: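 Oral pretreatment in rats, N = 10 per group, then i.v. CRF 4 µg/kg; plasma ACTH measured. Minimum effective dose versus CRF alone by one-way ANOVA with Dunnett's post hoc test, p < 0.05.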

[14] = Volume of distribution at steady state in Beagle dog at 1.0 mg/kg, iv; format: ADME, organism-based, Canis lupus familiaris; set-up: dose 1 mg/kg, route intravenous; details: in vivo, read-out: Vdss
In short: (§4)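 Four beagles (2 male, 2 female, 8–15 kg), 1.0 mg/kg into cephalic vein; fasted ~21 h predose, fed ~3.5 h postdose. Serum sampled from jugular at 0.083–24 h, assayed by GC-MS (LLOQ 1.0 ng/mL). Noncompartmental: linear trapezoid AUC/AUMC, kel from log-linear terminal slope, t1/2 = 0.693/kel, CL = dose/AUC, VDss = CL·AUMC/AUC, VDγ = CL/kel.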

[15] = Oral bioavailability in fasted Beagle dog at 1.0 mg/kg; format: ADME, organism-based, Canis lupus familiaris; details: in vivo
In short: (§5)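 Fasted beagles (fasted ~21 h, food ~3.5 h postdose) gavaged with drug suspended in 0.1% methyl cellulose pH 2. Jugular serum taken 0.25–24 h, GC-MS quantitation (LLOQ 1.0 ng/mL). Cmax and Tmax from observed profiles; F = (dose i.v.·AUC p.o.)/(dose p.o.·AUC i.v.), AUC by linear trapezoid with log-linear extrapolation.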

Rattus norvegicus [16] = experiment: Inhibition of CRF-induced startle response in Sprague-Dawley rat at 17.8 mg/kg, po; format: functional, organism-based; set-up: dose 17.8 mg/kg
In short: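 CRF 1 µg given icv to rats to enhance acoustic startle; compound dosed p.o. beforehand, with baseline startle also recorded.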

Rattus norvegicus [17] = experiment: Inhibition of fear-potentiated startle response in Sprague-Dawley rat at 10 mg/kg, po; format: functional, organism-based; set-up: dose 10 mg/kg
[18] = Clearance in Beagle dog at 1.0 mg/kg, iv; format: ADME, organism-based, Canis lupus familiaris; set-up: dose 1 mg/kg, route intravenous; details: in vivo; in short: as §4
[19] = target: T3, Corticotropin-releasing factor receptor 2 (Homo sapiens, UniProt Q13324); experiment: Binding affinity for human CRF2 receptor; details: read-out: Ki app
T3 sequence (Q13324 whole entry): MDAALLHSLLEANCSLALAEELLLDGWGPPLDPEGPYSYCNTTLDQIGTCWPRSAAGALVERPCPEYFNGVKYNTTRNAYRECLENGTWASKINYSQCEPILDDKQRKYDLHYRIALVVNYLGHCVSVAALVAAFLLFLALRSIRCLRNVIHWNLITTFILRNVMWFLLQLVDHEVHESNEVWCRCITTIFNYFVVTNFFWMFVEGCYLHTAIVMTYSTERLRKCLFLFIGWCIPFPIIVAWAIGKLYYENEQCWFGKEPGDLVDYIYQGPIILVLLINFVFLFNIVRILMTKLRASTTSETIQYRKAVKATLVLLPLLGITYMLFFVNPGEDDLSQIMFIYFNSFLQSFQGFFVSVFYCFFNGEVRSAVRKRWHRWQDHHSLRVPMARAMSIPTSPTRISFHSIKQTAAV

[20] = target: T1, Corticotropin-releasing factor receptor 1; experiment: Antagonist activity at CRF1 receptor in rat cortical membrane assessed as oCRF-stimulated adenylate cyclase activity after 15 mins by liquid scintillation; format: functional, cell membranes; details: read-out: Ki app
[21] = Half life at terminal elimination phase in Beagle dog at 1.0 mg/kg, iv; format: ADME, organism-based, Canis lupus familiaris; set-up: dose 1 mg/kg, route intravenous; details: in vivo; in short: as §4
[22] = Oral bioavailability in fed Beagle dog at 1.0 mg/kg; format: ADME, organism-based, Canis lupus familiaris; details: in vivo; in short: as §3
[23] = Solubility at pH 2.4; format: physicochemical; details: buffer
[24] = Cmax in fasted Beagle dog at 1.0 mg/kg, po; format: ADME, organism-based, Canis lupus familiaris; set-up: dose 1 mg/kg, route oral; details: in vivo; in short: as §5
[25] = Tmax in fasted Beagle dog at 1.0 mg/kg, po; format: ADME, organism-based, Canis lupus familiaris; set-up: dose 1 mg/kg, route oral; details: in vivo; in short: as §5
[26] = Volume of distribution at terminal elimination phase in Beagle dog at 1.0 mg/kg, iv; format: ADME, organism-based, Canis lupus familiaris; set-up: dose 1 mg/kg, route intravenous; details: in vivo; in short: as §4
[27] = target: T4, Corticotropin-releasing factor receptor 1 (Homo sapiens, UniProt P34998); experiment: Antagonist activity at human CRF1 receptor assessed as oCRF-stimulated adenylate cyclase activity after 15 mins by liquid scintillation counting; format: functional; details: read-out: Ki app
T4 sequence (P34998 whole entry): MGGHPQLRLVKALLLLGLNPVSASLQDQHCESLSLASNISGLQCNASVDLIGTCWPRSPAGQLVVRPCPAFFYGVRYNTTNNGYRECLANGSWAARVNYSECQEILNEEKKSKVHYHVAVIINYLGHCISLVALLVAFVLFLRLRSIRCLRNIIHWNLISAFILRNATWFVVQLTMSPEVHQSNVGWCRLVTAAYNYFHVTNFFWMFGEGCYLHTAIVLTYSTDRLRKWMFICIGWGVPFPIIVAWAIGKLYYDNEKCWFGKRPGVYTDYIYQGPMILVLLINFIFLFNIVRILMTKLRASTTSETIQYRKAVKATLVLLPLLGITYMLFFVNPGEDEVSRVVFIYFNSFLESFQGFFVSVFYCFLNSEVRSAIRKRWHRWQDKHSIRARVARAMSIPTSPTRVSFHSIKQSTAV

Rattus norvegicus [28] = experiment: Inhibition of fear-potentiated startle response in Sprague-Dawley rat at 0.32 to 3.2 mg/kg, po; format: functional; set-up: scale not given: the % may be the effect or the level left; details: dose mg/kg 0.32-3.2
Rattus norvegicus [29] = experiment: Inhibition of CRF-induced exitation of locus coerulus neurons in iv dosed Sprague-Dawley rat; format: functional; details: read-out: ID50 (the source's name)
[30] = Tmax in fed Beagle dog at 5.0 mg/kg, po; format: ADME, organism-based, Canis lupus familiaris; set-up: dose 5 mg/kg, route oral; details: in vivo; in short: as §3
[31] = Oral bioavailability in fed Beagle dog at 5.0 mg/kg; format: ADME, organism-based, Canis lupus familiaris; details: in vivo; in short: as §3
[32] = Oral bioavailability in fasted Beagle dog at 5.0 mg/kg; format: ADME, organism-based, Canis lupus familiaris; details: in vivo; in short: as §5
[33] = Cmax in fasted Beagle dog at 5.0 mg/kg, po; format: ADME, organism-based, Canis lupus familiaris; set-up: dose 5 mg/kg, route oral; details: in vivo; in short: as §5
[34] = Cmax in fed Beagle dog at 5.0 mg/kg, po; format: ADME, organism-based, Canis lupus familiaris; set-up: dose 5 mg/kg, route oral; details: in vivo; in short: as §3
[35] = Tmax in fasted Beagle dog at 5.0 mg/kg, po; format: ADME, organism-based, Canis lupus familiaris; set-up: dose 5 mg/kg, route oral; details: in vivo; in short: as §5

Compound: CCC(CC)Oc1cc(C)nc(Nc2c(C)cc(C)cc2C)c1C
IC50 [1]: 3.7 nM

Compound: CCC(CC)Oc1cc(C)nc(Oc2c(C)cc(C)cc2C)c1C.CS(=O)(=O)O
solubility [2]: 0.2 µg/mL
pKa [3]: 3.6
solubility [4]: 3 µg/mL

Compound: CC[C@@H](CO)Nc1cc(C)nc(Oc2c(C)cc(Cl)cc2C)c1C(=O)NC
inhibition in vivo at 3.2 mg/kg (Rattus norvegicus [5]): 63%
inhibition in vivo at 3.2 mg/kg (Rattus norvegicus [6]): 86%
IC50 [1]: 31 nM
fraction unbound [8]: 0.045

Compound: CC[C@@H](CO)Nc1cc(C)nc(Oc2c(C)cc(Cl)cc2C)c1C(=O)OC
inhibition in vivo at 3.2 mg/kg (Rattus norvegicus [5]): 86%
microsomal CLint [9]: 47 µL/min/mg
inhibition in vivo at 3.2 mg/kg (Rattus norvegicus [6]): 111%
IC50 [1]: 6.4 nM

Compound: CCC(CC)Oc1cc(C)nc(Nc2c(C)cc(C)cc2C)c1C(=O)O
Activity [10]: inactive

Further lines, with some results ahead:

IC50 [1]: 7.2 nM
half-life [7]: 0.5 h
Compound: CCC(CC)Nc1cc(C)nc(Oc2c(C)cc(Cl)cc2C)c1C
inhibition in vivo at 3.2 mg/kg (Rattus norvegicus [5]): 72%
inhibition in vivo at 3.2 mg/kg (Rattus norvegicus [6]): 79%

IC50 [1]: 5.6 nM
Compound: CCC(CC)Nc1cc(C)nc(Oc2c(C)cc(Br)cc2C)c1C
inhibition in vivo at 3.2 mg/kg (Rattus norvegicus [5]): 81%
inhibition in vivo at 3.2 mg/kg (Rattus norvegicus [6]): 86%

Cmax [11]: 131 ng/mL
Tmax [12]: 2 h
Vd [14]: 5.3 L/kg
bioavailability [15]: 22%
clearance [18]: 17 mL/min/kg
Ki [19]: > 10000 nM
Ki [20]: 12 nM
half-life [21]: 8.8 h
bioavailability [22]: 64%
solubility [23]: 5400 µg/mL (≈ 16.5 mM)
Cmax [24]: 46.2 ng/mL
solubility [2]: 0.1 µg/mL (≈ 0.000306 mM)
Tmax [25]: 1.8 h
pKa [3]: 6.9
IC50 [1]: 5.1 nM
Vd [26]: 12 L/kg
half-life [7]: 0.633 h
Ki [27]: 12 nM
Compound: CCC(CC)Nc1cc(C)nc(Oc2c(C)cc(C)cc2C)c1C
inhibition in vivo at 3.2 mg/kg (Rattus norvegicus [5]): 49%
minimal effective dose (Rattus norvegicus [13]): 10 mg/kg
Activity (Rattus norvegicus [16]): Active
Activity (Rattus norvegicus [17]): Active
inhibition in vivo at 3.2 mg/kg (Rattus norvegicus [6]): 81%
Activity (Rattus norvegicus [28]): 62%
ED50 (Rattus norvegicus [29]): < 0.01 mg/kg

pKa [3]: 9.3
IC50 [1]: 750 nM
Compound: CCC(CC)Nc1cc(C)nc(Nc2c(C)cc(C)cc2C)c1C

Tmax [30]: 1.9 h
Vd [14]: 1.1 L/kg
clearance [18]: 4.1 mL/min/kg
half-life [21]: 8.3 h
bioavailability [31]: 37%
bioavailability [32]: 3.6%
Cmax [33]: 187 ng/mL
IC50 [1]: 6.8 nM
Vd [26]: 3.1 L/kg
Cmax [34]: 1740 ng/mL
Tmax [35]: 1.5 h
Compound: CCC(CC)Oc1cc(C)nc(Oc2c(C)cc(C)cc2C)c1C
inhibition in vivo at 3.2 mg/kg (Rattus norvegicus [5]): 72%
inhibition in vivo at 3.2 mg/kg (Rattus norvegicus [6]): 75%
